Experimental data gathered from unrelated publications.
Each line is one published result; the experiments were not run side by side.
CDK4: Cyclin-dependent kinase 4 (CDK4, Homo sapiens, UniProt P11802)
CDK4 with cyclin D1: Cyclin-dependent kinase 4, with cyclin D1 (CDK4, Homo sapiens, UniProt P11802)
CDK4 with cyclin D3: Cyclin-dependent kinase 4, with cyclin D3 (CDK4, Homo sapiens, UniProt P11802)

O=C(c1ccccc1)[C@H]1Cc2c(cc([N+](=O)[O-])cc2[N+](=O)[O-])[C@@H](O)[C@@]12C(=O)Nc1ccccc12
inhibition (CDK4; cell-free assay, inhibitor, TR-FRET; 1 µM): 39.5%

Oc1cccc(-c2nc(N3CCOCC3)c3oc4ncccc4c3n2)c1
remaining signal (CDK4 with cyclin D1; cell-free assay; 0.5 µM): 102%

CCCCN(CCCC)C(=O)CN1C[C@@H](c2cc(OC)c3c(c2)OCO3)[C@H](C(=O)O)[C@H]1CC(C)(C)CCC
remaining binding (CDK4 with cyclin D3; cell-free assay, competition with immobilised ligand; 1 µM): 92.7%

O=C1NC(=O)c2cc(Nc3ccc(F)cc3)c(Nc3ccc(F)cc3)cc21
remaining signal (CDK4 with cyclin D3; cell-free assay; 0.5 µM): 99%

CN(CCCC(F)(F)F)c1nccc(-c2cnn3ncccc23)n1
remaining binding (CDK4; binding; 1 µM): 100%

COc1ccc2cc(OCC3(C(=O)O)CN(C(=O)c4ccc(F)cc4)C3)ccc2c1
remaining binding (CDK4 with cyclin D3; cell-free assay, competition with immobilised ligand; 1 µM): 100%

O=C(c1ccc(F)cc1)[C@H]1Cc2c(cc([N+](=O)[O-])cc2[N+](=O)[O-])[C@H](O)[C@]12C(=O)Nc1ccccc12
inhibition (CDK4; cell-free assay, inhibitor, TR-FRET; 1 µM): 23.2%

CS(=O)(=O)CCNCc1ccc(-c2ccc3ncnc(Nc4ccc(OCc5cccc(F)c5)c(Cl)c4)c3c2)o1
remaining signal (CDK4 with cyclin D3; cell-free assay; 0.5 µM): 104%

O=C(c1ccc(Cl)c(Cl)c1)[C@H]1Cc2c(cc([N+](=O)[O-])cc2[N+](=O)[O-])[C@@H](O)[C@@]12C(=O)Nc1ccccc12
inhibition (CDK4; cell-free assay, inhibitor, TR-FRET; 1 µM): 35.6%

C[C@H]1CCN(c2nccc(-c3cnn4ncccc34)n2)C1
remaining binding (CDK4 with cyclin D1; binding; 1 µM): 80%

COc1cc2c(cc1OC)-c1[nH]nc(Nc3cccc(F)c3)c1C2
remaining signal (CDK4 with cyclin D1; cell-free assay; 0.5 µM): 93.9%

O=C(Nc1cnn(-c2csc(C(=O)NC3COC3)c2)c1)Nc1c(F)cccc1Cl
remaining activity (CDK4 with cyclin D3; enzyme activity, inhibitor; 5 µM): 79.4%

COc1cc(Cl)c(C(=O)N[C@@H](CN[C@H]2CC[C@@H](N)CC2)Cc2ccc(C#N)cc2)cc1-c1ccc(CN[C@H](C)c2ccc(C)cc2)o1
remaining activity (CDK4 with cyclin D3; enzyme activity, inhibitor; 1 µM): 103%

N[C@H]1CCN(c2nccc(-c3cnn4ncccc34)n2)C1
remaining binding (CDK4 with cyclin D1; binding; 1 µM): 100%

N#CCCc1ccc2c(c1)-c1[nH]c3ccc([N+](=O)[O-])cc3c1CC(=O)N2
remaining signal (CDK4 with cyclin D3; cell-free assay; 0.5 µM): 25.9%

COc1ccc(C(=O)[C@H]2Cc3c(cc([N+](=O)[O-])cc3[N+](=O)[O-])[C@H](O)[C@]23C(=O)Nc2ccccc23)cc1
inhibition (CDK4; cell-free assay, inhibitor, TR-FRET; 1 µM): 18.4%

CC(C)(C)c1nc2c(s1)c1nc(N)ncc1c1ccc(NS(=O)(=O)c3c(F)cccc3F)c(F)c12
remaining activity (CDK4 with cyclin D3; enzyme activity, inhibitor, radiometric; 1 µM): 100%

Cc1sc(C(=O)NC2COC2)cc1-n1cc(NC(=O)Nc2c(F)cccc2Cl)cn1
remaining activity (CDK4 with cyclin D3; enzyme activity, inhibitor; 10 µM): 96.5%

CCOCCn1cc(C(=O)Nc2ccc(-n3nc(-c4cccnc4)cc3C(F)(F)F)cn2)ccc1=O
remaining binding (CDK4; cell-free assay, competition with immobilised ligand; 1 µM): 87%

Nc1ncnc2occ(-c3ccc(NC(=O)Nc4cc(C(F)(F)F)ccc4F)cc3)c12
remaining signal (CDK4; cell-free assay, inhibitor; 20 µM): 29%

COc1ccc(OC)c2c(=S)c3ccccc3[nH]c12
remaining signal (CDK4 with cyclin D3; cell-free assay; 0.5 µM): 95.5%

CN1CCN(c2cnc3c(C4CCN(C(=O)c5ccc(OC(F)(F)F)cc5N)CC4)ncnc3c2)CC1
remaining binding (CDK4; cell-free assay, competition with immobilised ligand; 1 µM): 100%

Cc1ccc(C(=O)NCc2ccsc2)cc1C#Cc1cn(C(C)C)c2ncnc(N)c12
activity vs control (CDK4 with cyclin D3; enzyme activity, inhibitor; 1 µM): 92%

CN(C)c1nccc(-c2cnn3ncccc23)n1
remaining binding (CDK4 with cyclin D1; binding; 1 µM): 100%

CNC(=O)Nc1ccc2c(c1)[C@@]1(CC2)OC(=O)N(CC(=O)N(Cc2ccc(F)cc2)[C@@H](C)C(F)(F)F)C1=O
remaining binding (CDK4; cell-free assay, competition with immobilised ligand; 1 µM): 73%

Cc1ccc(NC(=O)c2ccc(C)c(C(F)(F)F)c2)cc1C#Cc1nn(C2CCC(O)CC2)c2ncnc(N)c12 (stereo not shown)
remaining signal (CDK4 with cyclin D3; cell-free assay; 10 µM): 86%

F[C@@H]1CCN(c2nccc(-c3cnn4ncccc34)n2)C1
remaining binding (CDK4 with cyclin D1; binding; 1 µM): 100%

Cc1nccc(COC(=O)N2C[C@@H]3[C@@H](CNC(=O)c4ccc5[nH]nnc5c4)[C@@H]3C2)n1
remaining binding (CDK4 with cyclin D1; cell-free assay, competition with immobilised ligand; 1 µM): 90%

CCN(CC)CCNC(=O)c1c(C)[nH]c(/C=C2\C(=O)Nc3ccc(F)cc32)c1C
remaining signal (CDK4 with cyclin D3; cell-free assay; 0.5 µM): 93%

O=C(c1ccccc1F)[C@H]1Cc2c(cc([N+](=O)[O-])cc2[N+](=O)[O-])[C@@H](O)[C@@]12C(=O)Nc1ccccc12
inhibition (CDK4; cell-free assay, inhibitor, TR-FRET; 1 µM): 38.9%

O=C(Nc1cnn(-c2csc(C(=O)NC3COC3)c2)c1)Nc1ccccc1Cl
remaining activity (CDK4 with cyclin D1; enzyme activity, inhibitor; 5 µM): 92.2%

CC1CCCN1c1nccc(-c2cnn3ncccc23)n1 (stereo not shown)
remaining binding (CDK4 with cyclin D1; binding; 1 µM): 100%

CC(C)(C)c1nc(-c2cccc(NS(=O)(=O)c3c(F)cccc3F)c2F)c(-c2ccnc(N)n2)s1
remaining activity (CDK4 with cyclin D3; enzyme activity, inhibitor, radiometric; 1 µM): 119%

CO[C@@H](C)c1c(Nc2ccc([C@H](N(C)C(=O)C3CCS(=O)(=O)CC3)C(F)(F)F)cc2)cnc2cc(Cl)nn12
remaining binding (CDK4 with cyclin D1; cell-free assay, competition with immobilised ligand; 1 µM): 100%

CC(C)(O)[C@H]1CC[C@H](Nc2ccc3ncc(-c4cccc(C(F)(F)F)c4)n3n2)CC1
remaining activity (CDK4 with cyclin D3; enzyme activity, inhibitor; 1 µM): 106%

O=C1Nc2ccc(Cl)cc2C1=Cc1cc(Cl)c(O)c(Cl)c1
remaining signal (CDK4 with cyclin D1; cell-free assay; 0.5 µM): 94.7%

O=C(c1ccc(Br)cc1)[C@H]1Cc2c(cc([N+](=O)[O-])cc2[N+](=O)[O-])[C@H](O)[C@]12C(=O)Nc1ccccc12
inhibition (CDK4; cell-free assay, inhibitor, TR-FRET; 1 µM): 18.6%

Nc1nc(Nc2ccc(S(N)(=O)=O)cc2)sc1C(=O)c1ccccc1[N+](=O)[O-]
inhibition (CDK4; enzyme activity, inhibitor; 0.1 µM): 87%

Cc1cnn2ncc(-c3ccnc(N(C)C)n3)c2c1
remaining binding (CDK4 with cyclin D3; binding; 1 µM): 83%

CSc1cccnc1N1CCN(Cc2nc3ccccc3[nH]2)CC1
remaining binding (CDK4 with cyclin D3; cell-free assay, competition with immobilised ligand; 1 µM): 82%
